Test results: publication PMC3206162 (The international journal of biochemistry & cell biology, 2011)
Where two headings read alike, the source gives them in different places. No end group written: not given here.

Legend:
[1] = system: MEC; type: cell-based, human; details: 72 h
[2] = system: HUVEC; test: CytoTox-ONE LDH release cytotoxicity assay on HUVEC; details: 10μM peptide, 72 h
[3] = system: LEC
[4] = system: cell apoptosis; details: cited from earlier work
[5] = system: LEC; test: RTCA E-plate LEC adhesion assay; type: cell-based, human; details: read-out: IC50 LEC adhesion; cell index at 1 h; 100, 33, 11, 3.7, 1.2μM
Method in brief: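 LEC seeded at 25,000 cells/well in EGM-2MV medium onto E-plate wells already holding peptide, so the cells dilute the peptide to its final concentration. Plate equilibrated 30 min at room temperature, then loaded into the RTCA system. Cell index analysed at 1 h as the adhesion read-out.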

[6] = system: LEC; type: cell-based, human; details: 72 h
[7] = system: HUVEC; type: cell-based, human; details: 72 h
[8] = system: LEC; details: 20 h
[9] = system: MEC; test: CytoTox-ONE LDH release cytotoxicity assay on MEC; details: 72 h, complete media control = 100%; for LDH level, MEC: 10μM peptide; for LDH activity compared to the control, MEC: 100μM peptide
[10] = system: LEC; test: CytoTox-ONE LDH release cytotoxicity assay on LEC; details: 72 h, complete media control = 100%

For LLHISLLLIESRLE [SP5032], the IC50 [1] was 80.1 ± 47.9 µM and the “cytotoxic (LDH) activity, HUVEC” value [2] was “significant cytotoxic activity”.

With LLRISLLLIESWLE [SP5033] the IC50 [1] was 81.1 ± 37.2 µM and the “LDH activity compared to the control, LEC” value [3] was “significant LDH activity”.

In the case of “LLRISLLLIQSWLE [tilted PRL peptide, reference compound]”, the cell apoptosis ([4]; ref Nguyen et al., 2006) is listed as “led to cell apoptosis”.

With LLRLLLLIESWLE [SP5030] the IC50 [1] was 93.2 ± 42.3 µM and the “cytotoxic (LDH) activity, HUVEC” value [2] was “significant cytotoxic activity”.

In the case of LLRSSLILLQGSWF [SP5031], the IC50 [5] is reported as 24.2 µM, the IC50 [1] is reported as 83.4 ± 21.9 µM and the IC50 [6] is reported as 158 ± 122 µM. For the same molecule, the IC50 [7] was 96.9 ± 34.3 µM and the IC50 [8] was 25.1 µM.

For LMRKSQILISSWF [SP5028], the “LDH level, MEC” value [9] was “more than 150%”, the “LDH activity compared to the control, MEC” value [9] was “more than 200%” and the IC50 [7] was 58.2 ± 35.2 µM.

With RLRLLTLQSWLL [SP5001] the IC50 [1] was 52.4 ± 27.8 µM, the “LDH activity compared to the control, LEC” value [10] was “significant LDH activity” and the “LDH level, MEC” value [9] was “more than 150%”. The “LDH activity compared to the control, MEC” value [9] was “more than 200%” and the IC50 [7] was 50.7 ± 31.8 µM.

B1: PRL protein: prolactin (PRL) protein (protein, UniProt P01236 29-227, looked up)
Prolactin: LPICPGGAARCQVTLRDLFDRAVVLSHYIHNLSSEMFSEFDKRYTHGRGFITKAINSCHTSSLATPEDKEQAQQMNQKDFLSLIVSILRSWNEPLYHLVTEVRGMQEAPEAILSKAVEIEEQTKRLLEGMELIVSQVHPETKENEIYPVWSGLPSLQMADEESRLSAYYNLLHCLRRDSHKIDNYLKLLKCRIIHNNNC
For B1, the “apoptosis in a prostate cancer model” value ([4]; prostate cancer model, ref Giuffrida et al., 2010) is given as “induced apoptosis”.
